In ChEMBL document CHEMBL2440044, “Synthesis and anti-tumor activity of carbohydrate analogues of the tetrahydrofuran containing acetogenins” (Bioorg Med Chem, 2013):

What was measured:
Type in all cases: functional, cell-based
MDA-MB-231 = experiment: Cytotoxicity against human MDA-MB-231 cells after 48 hrs by Cell titer Glo assay; details: MDA-MB-231, 48 h
Summary of the method: (§1)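 Cells grown in medium with 10% FBS and penicillin-streptomycin: DMEM for HeLa, MDA-MB231 and PC-3, RPMI for Jurkat. Compounds were taken from 20 mM DMSO stocks and serially diluted in medium at 37 °C. Cells were exposed for 48 h. Viability was read as ATP luminescence and normalized to untreated control (% viability). IC50 came from dose-response curve fits; each was run three times and given as mean ± SD.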

HeLa = experiment: Cytotoxicity against human HeLa cells after 48 hrs by Cell titer Glo assay; summary of the method: as §1
Jurkat = experiment: Cytotoxicity against human Jurkat cells after 48 hrs by Cell titer Glo assay; summary of the method: as §1
PC-3 = experiment: Cytotoxicity against human PC3 cells after 48 hrs by Cell titer Glo assay; details: PC-3, 48 h; summary of the method: as §1

SMILES	IC50 (MDA-MB-231)	IC50 (HeLa)	IC50 (Jurkat)	IC50 (PC-3)
CCCCCCCCCCCO[C@H]1[C@@H](O)[C@@H](CO)O[C@@H](OCCCCCCCCCCCC[C@@H](O)CC2=C[C@H](C)OC2=O)[C@@H]1O	73.5 µM	50.3 µM	78.2 µM	–
CCCCCCCCCCCOC[C@H]1O[C@H](OCCCCCCCCCCCC[C@@H](O)CC2=C[C@H](C)OC2=O)C[C@@H](O)[C@@H]1O	16.8 µM	16.3 µM	13.3 µM	44 µM
CCCCCCCCCCCOC[C@@H]1CC[C@H](O)[C@@H](OCCCCCCCCCCCC[C@@H](O)CC2=C[C@H](C)OC2=O)O1	21.8 µM	13.9 µM	10.7 µM	28.7 µM
CCCCCCCCCCCOC[C@@H]1C[C@H](O)[C@H](O)[C@@H](OCCCCCCCCCCCC[C@@H](O)CC2=C[C@H](C)OC2=O)O1	36.7 µM	23.3 µM	19.7 µM	52.8 µM
CCCCCCCCCCCOC[C@H]1O[C@H](OCCCCCCCCCCCC[C@@H](O)CC2=C[C@H](C)OC2=O)[C@@H](O)[C@@H](O)[C@@H]1O	21.2 µM	15.2 µM	10.1 µM	32.6 µM
CCCCCCCCCCCC[C@@H](O)[C@H]1CC[C@H]([C@H](O)CCCCC[C@@H](O)CCCCCCC2=C[C@H](C)OC2=O)O1	34.2 µM	21 µM	17.8 µM	43.1 µM
